Key:
Neutrophil elastase = target: T1, Neutrophil elastase (Homo sapiens, UniProt P08246); assay: Inhibition of human leukocyte elastase
T1 sequence (P08246 whole entry): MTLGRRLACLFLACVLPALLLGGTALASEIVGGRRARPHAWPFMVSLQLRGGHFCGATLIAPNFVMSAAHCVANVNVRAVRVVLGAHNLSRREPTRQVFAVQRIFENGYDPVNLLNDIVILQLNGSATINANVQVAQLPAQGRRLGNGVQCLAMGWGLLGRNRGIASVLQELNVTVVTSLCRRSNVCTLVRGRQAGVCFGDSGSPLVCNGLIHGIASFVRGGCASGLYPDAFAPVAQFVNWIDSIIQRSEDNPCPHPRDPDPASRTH
Outline: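 Human leukocyte elastase at 50 ng/ml final, 25 °C, in 50 mM sodium phosphate, 500 mM NaCl, pH 7.8. MeOSuc-Ala-Ala-Pro-Val-pNA at 100 µM final (1.9 Km), with 3.5% DMSO; started with enzyme. Read at 405 nm over 10 min. IC50 from linear steady-state rates: duplicate determinations at 25 and 50 µM, or five concentrations fitted nonlinearly.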

Cathepsin G = target: T2, Cathepsin G (Homo sapiens, UniProt P08311); assay: Inhibition of human cathepsin G
T2 sequence (P08311 whole entry): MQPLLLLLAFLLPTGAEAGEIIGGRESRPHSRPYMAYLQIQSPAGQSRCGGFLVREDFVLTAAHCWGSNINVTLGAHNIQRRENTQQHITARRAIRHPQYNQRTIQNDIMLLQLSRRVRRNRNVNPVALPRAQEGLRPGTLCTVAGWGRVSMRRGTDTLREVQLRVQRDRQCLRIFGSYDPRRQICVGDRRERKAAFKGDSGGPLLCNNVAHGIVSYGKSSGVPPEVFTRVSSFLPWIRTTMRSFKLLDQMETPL
Outline: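 Human cathepsin G at 2.5 mU/ml final, 25 °C, in 20 mM Tris-HCl, 150 mM NaCl, pH 8.4. Suc-Ala-Ala-Pro-Phe-pNA at 500 µM final, with 1.5% DMSO; started with enzyme. Read at 405 nm over 10 min. IC50 from linear steady-state rate, duplicate determinations at 12.5 µM inhibitor, IC50 = [I]/(v0/v − 1).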

[1] = Inhibition of bovine trypsin; design: species or system Bos taurus
Outline: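 Bovine pancreatic trypsin at 12.5 ng/ml final, 25 °C, in 20 mM Tris-HCl, 150 mM NaCl, pH 8.4. Substrate Suc-Ala-Ala-Pro-Arg-pNA at 200 µM final, with 6% DMSO. Started with enzyme; release of pNA read at 405 nm over 10 min. IC50 taken from linear steady-state turnover, duplicate determinations at inhibitor 25 and 50 µM.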

Procathepsin L = Procathepsin L (Homo sapiens, UniProt P07711); assay: Inhibition of human cathepsin L
Outline: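 Human cathepsin L at 4 ng/ml final, 37 °C, in 100 mM sodium phosphate pH 6.0, 100 mM NaCl, 5 mM EDTA, 0.01% Brij 35. Enzyme was activated 30 min at 37 °C with 5 mM DTT. Z-Phe-Arg-pNA at 100 µM final, with 3% DMSO; read at 405 nm over 10 min, with linear regression of progress curves.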

[2] = target: Angiotensin-converting enzyme (Homo sapiens, UniProt P12821); assay: Inhibition of human ACE
Outline: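 Human ACE at 86.8 ng/ml final, 37 °C, in 50 mM Tris-HCl, 300 mM NaCl, pH 7.5. Enzyme was preincubated 10 min at 37 °C after dilution. FA-Phe-Gly-Gly at 3 mM final, with 3% DMSO. Absorbance decrease read at 352 nm over 20 min. IC50 from linear steady-state turnover.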

Acetylcholinesterase = Acetylcholinesterase (Homo sapiens, UniProt P22303); assay: Inhibition of acetylcholinesterase
Outline: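 Acetylcholinesterase in 100 mM sodium phosphate, 100 mM NaCl, pH 7.3. Enzyme, DTNB and test compound (acetonitrile stocks, added acetonitrile) preincubated 15 min at 25 °C. Reaction started with acetylthiocholine; DTNB final 350 µM. Read at 412 nm, 25 °C. Progress curves followed 5 min and fitted by linear regression; IC50 derived from rates with and without inhibitor.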

[3] = target: Bile salt-activated lipase (Bos taurus) (UniProt P30122); assay: Inhibition of cholesterol esterase
Chain of Bile salt-activated lipase (Bos taurus) (P30122 whole entry, looked up): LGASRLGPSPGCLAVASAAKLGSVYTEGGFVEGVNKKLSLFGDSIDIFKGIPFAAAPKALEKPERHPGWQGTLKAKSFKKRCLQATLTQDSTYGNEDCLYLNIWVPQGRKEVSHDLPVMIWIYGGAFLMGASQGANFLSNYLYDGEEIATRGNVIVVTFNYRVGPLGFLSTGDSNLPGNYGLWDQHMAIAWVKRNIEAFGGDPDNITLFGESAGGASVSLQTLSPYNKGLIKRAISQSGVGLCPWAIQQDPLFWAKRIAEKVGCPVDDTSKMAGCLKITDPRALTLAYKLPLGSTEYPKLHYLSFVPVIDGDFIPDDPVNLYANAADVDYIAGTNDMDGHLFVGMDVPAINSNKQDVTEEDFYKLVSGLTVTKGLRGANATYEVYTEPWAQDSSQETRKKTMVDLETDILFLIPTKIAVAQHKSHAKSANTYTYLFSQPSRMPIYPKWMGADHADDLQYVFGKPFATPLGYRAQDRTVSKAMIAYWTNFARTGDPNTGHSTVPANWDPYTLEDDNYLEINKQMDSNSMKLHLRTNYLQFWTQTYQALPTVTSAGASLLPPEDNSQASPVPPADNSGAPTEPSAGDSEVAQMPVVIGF

Chain of Procathepsin L (P07711 whole entry): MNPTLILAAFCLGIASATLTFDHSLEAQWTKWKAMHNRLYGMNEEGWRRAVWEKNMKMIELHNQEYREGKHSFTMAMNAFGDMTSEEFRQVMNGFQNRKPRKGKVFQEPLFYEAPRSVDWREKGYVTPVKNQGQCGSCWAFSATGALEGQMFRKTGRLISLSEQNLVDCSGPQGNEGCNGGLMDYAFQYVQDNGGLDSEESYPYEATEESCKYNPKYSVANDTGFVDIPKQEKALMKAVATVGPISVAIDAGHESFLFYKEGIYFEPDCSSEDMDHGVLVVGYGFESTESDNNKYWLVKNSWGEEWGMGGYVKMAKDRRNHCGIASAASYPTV
Chain of Angiotensin-converting enzyme (P12821 whole entry): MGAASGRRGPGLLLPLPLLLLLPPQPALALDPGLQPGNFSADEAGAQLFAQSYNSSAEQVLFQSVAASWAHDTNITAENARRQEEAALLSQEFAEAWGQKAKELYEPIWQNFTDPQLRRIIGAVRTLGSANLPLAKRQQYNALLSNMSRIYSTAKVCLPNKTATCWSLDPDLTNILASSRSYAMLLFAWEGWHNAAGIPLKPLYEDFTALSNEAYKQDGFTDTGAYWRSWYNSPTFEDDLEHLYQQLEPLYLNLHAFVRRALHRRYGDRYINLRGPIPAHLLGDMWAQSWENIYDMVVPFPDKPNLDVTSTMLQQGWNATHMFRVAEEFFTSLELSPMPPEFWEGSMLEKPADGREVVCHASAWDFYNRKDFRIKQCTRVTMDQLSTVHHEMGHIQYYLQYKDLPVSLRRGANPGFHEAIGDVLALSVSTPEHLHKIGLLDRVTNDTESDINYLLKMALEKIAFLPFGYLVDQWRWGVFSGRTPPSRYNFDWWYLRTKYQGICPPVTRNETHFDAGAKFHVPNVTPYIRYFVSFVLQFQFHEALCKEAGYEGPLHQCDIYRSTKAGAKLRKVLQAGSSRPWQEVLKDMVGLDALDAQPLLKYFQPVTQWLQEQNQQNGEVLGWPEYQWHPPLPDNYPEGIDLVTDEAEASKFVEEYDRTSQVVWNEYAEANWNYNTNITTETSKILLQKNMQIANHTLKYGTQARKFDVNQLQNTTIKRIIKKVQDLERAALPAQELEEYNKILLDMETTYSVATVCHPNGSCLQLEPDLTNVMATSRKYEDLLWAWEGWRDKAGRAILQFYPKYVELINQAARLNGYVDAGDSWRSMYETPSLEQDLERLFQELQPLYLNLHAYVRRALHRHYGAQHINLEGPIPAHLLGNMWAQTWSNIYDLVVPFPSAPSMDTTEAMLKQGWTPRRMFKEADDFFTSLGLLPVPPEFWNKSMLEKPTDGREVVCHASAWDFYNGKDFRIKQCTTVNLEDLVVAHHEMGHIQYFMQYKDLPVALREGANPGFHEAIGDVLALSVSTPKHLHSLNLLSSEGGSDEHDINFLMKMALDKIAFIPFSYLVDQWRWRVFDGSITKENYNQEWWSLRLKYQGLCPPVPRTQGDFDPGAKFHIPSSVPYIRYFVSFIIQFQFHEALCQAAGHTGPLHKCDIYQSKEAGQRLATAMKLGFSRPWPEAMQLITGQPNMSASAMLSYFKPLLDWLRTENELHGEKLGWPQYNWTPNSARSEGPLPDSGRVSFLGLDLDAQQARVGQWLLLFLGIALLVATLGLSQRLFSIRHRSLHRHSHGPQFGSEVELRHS
Chain of Acetylcholinesterase (P22303 whole entry): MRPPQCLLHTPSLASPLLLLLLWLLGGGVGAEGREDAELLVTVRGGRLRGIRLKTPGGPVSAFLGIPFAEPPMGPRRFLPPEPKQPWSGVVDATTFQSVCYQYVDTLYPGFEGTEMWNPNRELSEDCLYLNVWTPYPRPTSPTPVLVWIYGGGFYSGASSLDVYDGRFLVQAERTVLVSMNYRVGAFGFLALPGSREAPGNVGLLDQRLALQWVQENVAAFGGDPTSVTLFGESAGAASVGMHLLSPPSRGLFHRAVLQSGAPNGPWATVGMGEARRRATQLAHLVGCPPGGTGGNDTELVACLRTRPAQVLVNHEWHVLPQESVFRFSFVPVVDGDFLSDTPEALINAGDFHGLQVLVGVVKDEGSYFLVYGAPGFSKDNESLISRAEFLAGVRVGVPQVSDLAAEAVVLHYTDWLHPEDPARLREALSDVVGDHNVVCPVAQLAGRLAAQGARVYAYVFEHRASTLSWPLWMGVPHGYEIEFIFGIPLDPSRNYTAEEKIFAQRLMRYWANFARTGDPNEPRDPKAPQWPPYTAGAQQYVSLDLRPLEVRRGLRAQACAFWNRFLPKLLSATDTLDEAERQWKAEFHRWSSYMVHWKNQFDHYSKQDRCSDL

O=C1C2=C(CCCC2)S(=O)(=O)N1c1cccc(Br)n1
> 100 µM: IC50 (Neutrophil elastase) | IC50 (Cathepsin G) | IC50 [1] | IC50 (Procathepsin L) | IC50 [2] | IC50 (Acetylcholinesterase) | IC50 [3]

O=C1C2=C(CCCC2)S(=O)(=O)N1c1ncc(F)cc1F
> 100 µM: IC50 (Neutrophil elastase) | IC50 (Cathepsin G) | IC50 [1] | IC50 (Procathepsin L) | IC50 [2] | IC50 (Acetylcholinesterase) | IC50 [3]

O=C1C2=C(CCCC2)S(=O)(=O)N1c1c(F)c(F)nc(F)c1F
3.1 µM: IC50 (Neutrophil elastase)
> 100 µM: IC50 (Cathepsin G) | IC50 [1] | IC50 (Procathepsin L) | IC50 [2] | IC50 (Acetylcholinesterase) | IC50 [3]

CC1=C(c2ccccc2)C(=O)N(c2c(F)c(F)nc(F)c2F)S1(=O)=O
> 100 µM: IC50 (Cathepsin G) | IC50 [1] | IC50 (Procathepsin L) | IC50 [2] | IC50 (Acetylcholinesterase) | IC50 [3]
33 µM: IC50 (Neutrophil elastase)

O=C1C2=C(CCCC2)S(=O)(=O)N1c1c(F)c(F)c(F)c(F)c1F
> 100 µM: IC50 (Neutrophil elastase) | IC50 (Cathepsin G) | IC50 [1] | IC50 (Procathepsin L) | IC50 [2] | IC50 (Acetylcholinesterase) | IC50 [3]

O=C1C2=C(CCCC2)S(=O)(=O)N1c1ccncc1.[O-][Cl+3]([O-])([O-])O
> 100 µM: IC50 (Neutrophil elastase) | IC50 (Cathepsin G) | IC50 [1] | IC50 (Procathepsin L) | IC50 [2] | IC50 (Acetylcholinesterase) | IC50 [3]

CC1=C(C)S(=O)(=O)N(c2c(F)c(F)nc(F)c2F)C1=O
> 100 µM: IC50 (Neutrophil elastase) | IC50 (Cathepsin G) | IC50 [1] | IC50 (Procathepsin L) | IC50 [2] | IC50 (Acetylcholinesterase) | IC50 [3]

O=C1C2=C(CCCC2)S(=O)(=O)N1c1cccc(Cl)n1
> 100 µM: IC50 (Neutrophil elastase) | IC50 (Cathepsin G) | IC50 [1] | IC50 (Procathepsin L) | IC50 [2] | IC50 (Acetylcholinesterase) | IC50 [3]

O=C1c2ccccc2S(=O)(=O)N1c1c(F)c(F)nc(F)c1F
3.7 µM: IC50 (Cathepsin G)
0.081 µM: IC50 (Neutrophil elastase)
11 µM: IC50 [3]
> 100 µM: IC50 (Procathepsin L) | IC50 [2] | IC50 (Acetylcholinesterase)
0.028 µM: Ki (Neutrophil elastase)
7.5 µM: IC50 [1]
